In ChEMBL document CHEMBL2021879, “Novel pyrrolopyrimidine analogues as potent dipeptidyl peptidase IV inhibitors based on pharmacokinetic property-driven optimization” (Eur J Med Chem, 2012):
pIC50: −log10 of the molar value. The source made the active and inactive calls. No cut-off for these calls is given here.

What was measured:
[1] = Efflux ratio of apparent permeability from apical to basolateral side to basolateral to apical side in human Caco2 cells at 10 uM after 60 mins by LC-MS/MS analysis; settings: Caco-2
[2] = Apparent permeability from basolateral to apical side in human Caco2 cells at 10 uM after 60 mins by LC-MS/MS analysis; settings: Caco-2
[3] = Apparent permeability from apical to basolateral side in human Caco2 cells at 10 uM after 60 mins by LC-MS/MS analysis; settings: Caco-2
[4] = Metabolic stability in rat liver microsomes assessed as compound remaining at 1 uM after 30 mins by LC-MS/MS; type: ADME, Microsome; settings: read-out: Stability
[5] = Oral bioavailability in Sprague-Dawley rat at 20 to 25 mg/kg administered as single dose; type: ADME, organism-based; settings: in vivo
[6] = Metabolic stability in rat liver microsomes assessed as compound turnover at 1 uM after 30 mins by LC-MS/MS; type: ADME, Microsome; settings: read-out: Drug metabolism
Summary of the method: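 Pooled rat liver microsomes, 30 min incubation; read-out is percent compound turnover (hepatic first-pass effect); mean of at least three independent determinations.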

Mus musculus [7] = assay: Reduction of glucose excursions in C57Bl/6j lean mouse at 3 mg/kg, po measured after 45 mins by oral glucose tolerance test; type: functional, organism-based; set-up: dose 3 mg/kg
Summary of the method: (§1)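 OGTT after oral treatment: C57BL/6j lean mice at 3 mg/kg, and ob/ob mice at 1, 3 and 10 mg/kg. Blood glucose followed over the glucose challenge; excursion expressed as AUC₀₋₁₂₀ change rate (percent inhibition).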

Dipeptidyl peptidase 4 = Dipeptidyl peptidase 4 (Homo sapiens, UniProt P27487); assay: Inhibition of human DPP4 after 10 mins
Dipeptidyl peptidase 8 = Dipeptidyl peptidase 8 (Homo sapiens, UniProt Q6V1X1); assay: Inhibition of DPP8
Dipeptidyl peptidase 9 = Dipeptidyl peptidase 9 (Homo sapiens, UniProt Q86TI2); assay: Inhibition of DPP9
[8] = Half life in Sprague-Dawley rat at 20 to 25 mg/kg, po and […], iv administered as single dose; type: ADME, organism-based; set-up: dose 20-25 mg/kg, route oral; settings: in vivo
Mus musculus [9] = assay: Reduction of glucose excursions in ob/ob type 2 diabetes mouse model at 1 mg/kg, po measured after 45 mins by oral glucose tolerance test; type: functional; settings: 0.75 h; summary of the method: as §1
Mus musculus [10] = assay: Reduction of glucose excursions in ob/ob type 2 diabetes mouse model at 3 mg/kg, po measured after 45 mins by oral glucose tolerance test; type: functional; settings: 0.75 h; summary of the method: as §1
Mus musculus [11] = assay: Reduction of glucose excursions in ob/ob type 2 diabetes mouse model at 10 mg/kg, po measured after 45 mins by oral glucose tolerance test; type: functional; settings: 0.75 h; summary of the method: as §1
[12] = target: Voltage-gated inwardly rectifying potassium channel KCNH2 (Homo sapiens, UniProt Q12809)
Voltage-gated inwardly rectifying potassium channel KCNH2, sequence (Q12809 whole entry): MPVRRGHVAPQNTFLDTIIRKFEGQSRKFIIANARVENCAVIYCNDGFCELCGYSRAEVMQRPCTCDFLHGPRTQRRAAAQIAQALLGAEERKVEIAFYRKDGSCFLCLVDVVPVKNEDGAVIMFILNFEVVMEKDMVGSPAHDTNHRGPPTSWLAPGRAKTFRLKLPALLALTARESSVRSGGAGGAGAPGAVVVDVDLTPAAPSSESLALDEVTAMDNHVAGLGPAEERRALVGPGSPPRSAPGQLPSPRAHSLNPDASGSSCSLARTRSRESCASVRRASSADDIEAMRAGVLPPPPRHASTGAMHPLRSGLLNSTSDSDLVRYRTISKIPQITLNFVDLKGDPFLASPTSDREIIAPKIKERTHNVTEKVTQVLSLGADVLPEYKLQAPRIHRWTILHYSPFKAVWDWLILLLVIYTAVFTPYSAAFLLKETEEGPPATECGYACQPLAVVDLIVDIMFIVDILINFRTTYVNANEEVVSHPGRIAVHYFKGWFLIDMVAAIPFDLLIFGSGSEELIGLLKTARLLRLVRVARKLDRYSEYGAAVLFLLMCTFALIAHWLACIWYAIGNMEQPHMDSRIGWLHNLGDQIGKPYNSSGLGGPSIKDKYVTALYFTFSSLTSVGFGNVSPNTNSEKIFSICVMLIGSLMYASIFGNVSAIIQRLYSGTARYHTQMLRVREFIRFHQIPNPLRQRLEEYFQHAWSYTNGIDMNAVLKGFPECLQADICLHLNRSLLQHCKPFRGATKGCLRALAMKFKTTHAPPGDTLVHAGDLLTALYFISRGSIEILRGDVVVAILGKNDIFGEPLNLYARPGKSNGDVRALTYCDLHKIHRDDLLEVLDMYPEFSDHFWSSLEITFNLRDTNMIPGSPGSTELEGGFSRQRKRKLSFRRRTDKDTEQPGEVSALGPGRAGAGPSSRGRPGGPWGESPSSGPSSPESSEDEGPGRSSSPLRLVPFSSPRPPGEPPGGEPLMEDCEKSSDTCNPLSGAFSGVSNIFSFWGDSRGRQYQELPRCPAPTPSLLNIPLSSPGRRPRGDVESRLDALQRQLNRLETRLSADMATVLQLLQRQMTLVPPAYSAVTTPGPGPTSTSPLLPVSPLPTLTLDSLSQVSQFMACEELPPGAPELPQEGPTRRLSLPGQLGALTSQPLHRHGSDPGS

Dipeptidyl peptidase 8, sequence (Q6V1X1 whole entry): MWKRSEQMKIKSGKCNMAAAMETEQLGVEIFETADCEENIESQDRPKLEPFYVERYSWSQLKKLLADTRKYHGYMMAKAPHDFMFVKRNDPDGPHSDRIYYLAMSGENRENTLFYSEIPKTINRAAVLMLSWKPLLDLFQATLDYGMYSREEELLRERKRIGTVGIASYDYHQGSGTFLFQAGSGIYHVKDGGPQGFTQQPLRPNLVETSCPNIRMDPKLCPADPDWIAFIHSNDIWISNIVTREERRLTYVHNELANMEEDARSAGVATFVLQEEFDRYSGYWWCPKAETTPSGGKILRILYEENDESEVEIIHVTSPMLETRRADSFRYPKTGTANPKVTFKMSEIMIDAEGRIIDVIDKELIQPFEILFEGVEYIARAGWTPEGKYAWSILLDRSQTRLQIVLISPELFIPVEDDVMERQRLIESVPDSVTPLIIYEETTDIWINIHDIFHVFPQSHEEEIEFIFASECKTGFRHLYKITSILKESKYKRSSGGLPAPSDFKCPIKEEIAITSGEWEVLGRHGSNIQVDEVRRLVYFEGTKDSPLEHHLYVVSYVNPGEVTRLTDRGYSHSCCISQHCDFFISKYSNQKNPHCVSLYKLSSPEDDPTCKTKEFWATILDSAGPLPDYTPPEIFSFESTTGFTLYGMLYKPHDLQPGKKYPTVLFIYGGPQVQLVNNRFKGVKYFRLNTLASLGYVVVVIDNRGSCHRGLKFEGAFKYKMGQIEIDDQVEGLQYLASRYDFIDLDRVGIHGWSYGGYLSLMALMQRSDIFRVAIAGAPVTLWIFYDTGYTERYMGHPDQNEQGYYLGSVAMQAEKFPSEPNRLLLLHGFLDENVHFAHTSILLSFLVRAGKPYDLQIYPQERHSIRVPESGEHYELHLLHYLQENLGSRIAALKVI
Dipeptidyl peptidase 9, sequence (Q86TI2 whole entry): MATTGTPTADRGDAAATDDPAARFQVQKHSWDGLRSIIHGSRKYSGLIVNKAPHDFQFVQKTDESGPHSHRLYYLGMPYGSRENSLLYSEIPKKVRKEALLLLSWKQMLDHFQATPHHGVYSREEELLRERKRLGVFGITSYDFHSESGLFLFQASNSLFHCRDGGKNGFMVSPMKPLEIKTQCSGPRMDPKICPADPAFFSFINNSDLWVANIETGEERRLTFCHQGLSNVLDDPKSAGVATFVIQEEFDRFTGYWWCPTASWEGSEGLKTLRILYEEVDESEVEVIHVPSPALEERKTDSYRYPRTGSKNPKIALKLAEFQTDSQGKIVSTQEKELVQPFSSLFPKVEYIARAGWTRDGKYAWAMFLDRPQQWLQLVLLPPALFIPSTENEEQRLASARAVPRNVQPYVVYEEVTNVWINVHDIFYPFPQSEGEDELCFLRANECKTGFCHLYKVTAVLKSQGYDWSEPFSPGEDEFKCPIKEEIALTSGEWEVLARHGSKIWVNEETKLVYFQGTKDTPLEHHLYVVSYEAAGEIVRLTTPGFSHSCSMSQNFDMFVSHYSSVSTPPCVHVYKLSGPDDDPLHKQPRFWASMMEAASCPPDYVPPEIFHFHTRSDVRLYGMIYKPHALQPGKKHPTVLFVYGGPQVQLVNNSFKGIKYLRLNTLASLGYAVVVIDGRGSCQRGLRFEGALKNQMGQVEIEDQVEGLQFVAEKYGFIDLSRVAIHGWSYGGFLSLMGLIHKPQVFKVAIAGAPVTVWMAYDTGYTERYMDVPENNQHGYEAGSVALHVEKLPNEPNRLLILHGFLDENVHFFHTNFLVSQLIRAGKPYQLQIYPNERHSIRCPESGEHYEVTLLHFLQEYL
Dipeptidyl peptidase 4, sequence (P27487 whole entry): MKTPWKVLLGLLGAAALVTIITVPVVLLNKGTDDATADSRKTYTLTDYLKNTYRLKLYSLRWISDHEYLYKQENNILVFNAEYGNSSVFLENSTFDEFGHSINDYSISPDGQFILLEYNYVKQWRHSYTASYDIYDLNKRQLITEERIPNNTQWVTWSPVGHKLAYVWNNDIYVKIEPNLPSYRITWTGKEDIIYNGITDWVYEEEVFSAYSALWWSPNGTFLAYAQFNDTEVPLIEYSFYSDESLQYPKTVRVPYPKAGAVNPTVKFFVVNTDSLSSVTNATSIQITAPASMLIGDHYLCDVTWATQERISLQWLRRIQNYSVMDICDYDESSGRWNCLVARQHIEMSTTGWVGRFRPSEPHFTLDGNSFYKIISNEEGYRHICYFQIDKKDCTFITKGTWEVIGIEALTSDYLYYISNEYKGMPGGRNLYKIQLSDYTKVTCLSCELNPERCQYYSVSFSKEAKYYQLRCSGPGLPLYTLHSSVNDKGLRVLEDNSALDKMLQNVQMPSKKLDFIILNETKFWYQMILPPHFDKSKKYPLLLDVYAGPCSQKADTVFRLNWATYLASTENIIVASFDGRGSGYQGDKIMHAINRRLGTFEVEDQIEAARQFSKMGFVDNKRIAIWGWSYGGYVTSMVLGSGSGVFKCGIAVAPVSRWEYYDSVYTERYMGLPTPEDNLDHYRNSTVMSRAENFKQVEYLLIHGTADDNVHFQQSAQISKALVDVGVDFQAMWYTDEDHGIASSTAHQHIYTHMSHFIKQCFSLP

efflux ratio at 1 h, 10 µM [1] | Papp B→A at 1 h, 10 µM [2] [nm/s] | Papp A→B at 1 h, 10 µM [3] [nm/s] | remaining at 0.5 h, 1 µM [4] [%] | Structure (SMILES) | other results
3.37 | 84.1 | 25 | 41 | Cn1c(Br)c(Br)c2c(=O)n(Cc3ccccc3C#N)c(N3CCC[C@@H](N)C3)nc21 | 
13.3 | 246 | 18.4 |  | Cn1ccc2c(=O)n(Cc3ccccc3C#N)c(N3CCC[C@@H](N)C3)nc21 | 
37.8 | 113 | 3 |  | N#Cc1ccccc1Cn1c(N2CCC[C@@H](N)C2)nc2c(-c3cccnc3)c[nH]c2c1=O | 
11.4 | 212 | 18.6 |  | N#Cc1ccccc1Cn1c(N2CCC[C@@H](N)C2)nc2c(-c3ccsc3)c[nH]c2c1=O | 
 |  |  | 0 | Cc1csc2c(=O)n(Cc3ccccc3C#N)c(N3CCC[C@@H](N)C3)nc12 | 
45.3 | 266 | 5.9 |  | N#Cc1ccccc1Cn1c(N2CCC[C@@H](N)C2)nc2[nH]c(-c3ccc(F)cc3)cc2c1=O | 
 |  |  | 6.6 | N#Cc1ccccc1Cn1c(N2CCC[C@@H](N)C2)nc2ccsc2c1=O | bioavailability [5]: 23.3%; metabolised at 0.5 h, 1 µM [6]: 93%; inhibition (Mus musculus [7]): Active
 |  |  | 3.27 | Cc1csc2nc(N3CCC[C@@H](N)C3)n(Cc3ccccc3C#N)c(=O)c12 | 
 |  |  |  | Cn1c(=O)cc(N2CCC[C@@H](N)C2)n(Cc2ccccc2C#N)c1=O | inhibition (Mus musculus [7]): Active
 | 184 | 28.1 | 78 | N#Cc1ccccc1Cn1c(N2CCC[C@@H](N)C2)nc2c(Br)c[nH]c2c1=O | bioavailability [5]: 41%; pIC50 (Dipeptidyl peptidase 8): < 5.00; pIC50 (Dipeptidyl peptidase 9): < 5.00; half-life [8]: 2 h; inhibition (Mus musculus [7]): Active; inhibition in vivo at 1 mg/kg (Mus musculus [9]): 27.9%; inhibition in vivo at 3 mg/kg (Mus musculus [10]): 51.9%; inhibition in vivo at 10 mg/kg (Mus musculus [11]): 72.7%; pIC50 [12]: < 3.52
 |  |  | 24.6 | N#Cc1ccccc1Cn1c(N2CCC[C@@H](N)C2)nc2sccc2c1=O | 
4.2 | 144 | 34.4 | 39.2 | N#Cc1ccccc1Cn1c(N2CCC[C@@H](N)C2)nc2cc[nH]c2c1=O | 
2.51 | 103 | 41.3 | 28.1 | N#Cc1ccccc1Cn1c(N2CCC[C@@H](N)C2)nc2c(-c3ccncc3)c[nH]c2c1=O | 
 |  |  | 65.1 | N#Cc1ccccc1Cn1c(N2CCC[C@@H](N)C2)nc2[nH]ccc2c1=O | bioavailability [5]: 5.7%
 |  |  | 4.6 | N#Cc1ccccc1Cn1c(N2CCC[C@@H](N)C2)nc2scc(C(F)(F)F)c2c1=O | 

Structure (SMILES) | efflux ratio at 1 h, 10 µM [1] | Papp B→A at 1 h, 10 µM [2] [nm/s] | Papp A→B at 1 h, 10 µM [3] [nm/s] | remaining at 0.5 h, 1 µM [4] [%] | other results
N#Cc1ccccc1Cn1c(N2CCC[C@@H](N)C2)nc2[nH]c(Br)cc2c1=O |  | 114 | 54.8 | 71.9 | pIC50 (Dipeptidyl peptidase 4): 8.58; pIC50 (Dipeptidyl peptidase 8): < 4.60; pIC50 (Dipeptidyl peptidase 9): < 4.60
N#Cc1ccccc1Cn1c(N2CCC[C@@H](N)C2)nc2[nH]c(-c3cccnc3)cc2c1=O |  | 60.1 | 25.5 | 73.8 | pIC50 (Dipeptidyl peptidase 4): 8.63; pIC50 (Dipeptidyl peptidase 8): < 5.00; pIC50 (Dipeptidyl peptidase 9): < 5.00
Cc1cc2c(=O)n(Cc3ccccc3C#N)c(N3CCC[C@@H](N)C3)nc2[nH]1 |  | 93.6 | 43.6 | 91.4 | pIC50 (Dipeptidyl peptidase 4): 7.86; pIC50 (Dipeptidyl peptidase 8): < 4.60; pIC50 (Dipeptidyl peptidase 9): < 4.60
